# Test results: ChEMBL document CHEMBL1157562, “Piperazinyl glutamate pyridines as potent orally bioavailable P2Y12 antagonists for inhibition of platelet aggregation” (J Med Chem, 2010)
# Key:
# Platelet = test: Relative potency, ratio of IC50 for drug to IC50 for AZD-6140 for platelet aggregation in human platelet rich plasma; assay type: functional
# P2Y purinoceptor 12 = P2Y purinoceptor 12 (Homo sapiens, UniProt Q9H244); test: Displacement of [33P]ADP from human recombinant P2Y12 receptor expressed in CHO cells; assay type: cell-based
# P2Y purinoceptor 12, sequence (Q9H244 whole entry): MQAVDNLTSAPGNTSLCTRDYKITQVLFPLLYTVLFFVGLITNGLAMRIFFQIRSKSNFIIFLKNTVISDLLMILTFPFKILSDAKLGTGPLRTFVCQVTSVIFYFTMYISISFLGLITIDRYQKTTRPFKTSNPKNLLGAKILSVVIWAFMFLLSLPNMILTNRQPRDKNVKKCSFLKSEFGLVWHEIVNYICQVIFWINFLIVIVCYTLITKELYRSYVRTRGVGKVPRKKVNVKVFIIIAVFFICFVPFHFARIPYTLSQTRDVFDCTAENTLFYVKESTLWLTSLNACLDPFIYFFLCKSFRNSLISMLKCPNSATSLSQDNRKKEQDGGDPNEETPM
# How it was run: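 Washed membranes from CHO cells expressing synthetic human P2Y12, incubated 1 h at room temperature with 0.2 nM 33P-MeSADP in 50 mM Tris/100 mM NaCl/1 mM EDTA. Compound was tested as a 7-point 3-fold series in triplicate. Nonspecific binding was defined with 300 nM 2-MeSADP, followed by filtration.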
# [1] = Antiplatelet aggregation activity against adenosine diphosphate-induced human platelet rich plasma assessed as inhibition of platelet aggregation by turbidimetric method; assay type: functional; conditions: Homo sapiens, Platelet, Plasma
# How it was run: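 Human PRP, prepared by two-step centrifugation and adjusted to 330 000 platelets/μL with PPP. Compound was preincubated 5 min at 37 °C in 0.5% DMSO, then 20 μM ADP was added. OD626 was read kinetically for 15 min at 37 °C with mixing between reads.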
Ki (P2Y purinoceptor 12) [nM],IC50 [1] [nM],SMILES,Ratio IC50 (Platelet)
2.4,520,CCCCOC(=O)N1CCN(C(=O)[C@H](CCC(=O)O)NC(=O)c2cc(OC3CCN(C(=O)COC)CC3)cc(-c3ccccc3)n2)CC1,0.78
19,4700,CCCCCOC(=O)N1CCN(C(=O)[C@H](CCC(=O)O)NC(=O)c2cc(OC3CCN(C(=O)C(F)(F)F)CC3)cc(-c3ccccc3)n2)CC1,4.4
9.2,5500,CCCCCOC(=O)N1CCN(C(=O)[C@H](CCC(=O)O)NC(=O)c2cc(NC(=O)N3CCC(OC)CC3)cc(-c3ccccc3)n2)CC1,6.1
14,8300,CCCCCCOC(=O)N1CCN(C(=O)[C@H](CCC(=O)O)NC(=O)c2cc(OCCOC)cc(-c3ccccc3)n2)CC1,7.1
11,2300,CCCCOC(=O)N1CCN(C(=O)[C@H](CCC(=O)O)NC(=O)c2cc(OCC3CCOCC3)cc(-c3ccccc3)n2)CC1,3.6
2.4,1800,CCCCCOC(=O)N1CCN(C(=O)[C@H](CCC(=O)O)NC(=O)c2cc(N3CCC(CO)CC3)cc(-c3ccccc3)n2)CC1,6.3
4.2,210,CCCCOC(=O)N1CCN(C(=O)[C@H](CCC(=O)O)NC(=O)c2cc(OCC3CCNCC3)cc(-c3ccccc3)n2)CC1,0.37
2.6,1500,CCCCOC(=O)N1CCN(C(=O)[C@H](CCC(=O)O)NC(=O)c2cc(OCC3CCN(C(=O)COC)CC3)cc(-c3ccccc3)n2)CC1,1.4
4.9,690,CCCCCOC(=O)N1CCN(C(=O)[C@H](CCC(=O)O)NC(=O)c2cc(OC(=O)N3CC[C@H](OC)C3)cc(-c3ccccc3)n2)CC1,1
1.5,770,CCCCOC(=O)N1CCN(C(=O)[C@H](CCC(=O)O)NC(=O)c2cc(OC(=O)N3CC[C@@H](OC)C3)cc(-c3ccccc3)n2)CC1,0.97
5.3,620,CCCCOC(=O)N1CCN(C(=O)[C@H](CCC(=O)O)NC(=O)c2cc(OCC3CCN(CCOC)CC3)cc(-c3ccccc3)n2)CC1,0.53
6.5,8200,CCCCCOC(=O)N1CCN(C(=O)[C@H](CCC(=O)O)NC(=O)c2cc(OC3CCN(C(=O)OCC)CC3)cc(-c3ccccc3)n2)CC1,8.1
5,1800,CCCCCOC(=O)N1CCN(C(=O)[C@H](CCC(=O)O)NC(=O)c2cc(OC3CCN(C)CC3)cc(-c3ccccc3)n2)CC1,1.8
4.5,410,CCCCOC(=O)N1CCN(C(=O)[C@H](CCC(=O)O)NC(=O)c2cc(OCC3CCN(C(C)C)CC3)cc(-c3ccccc3)n2)CC1,0.33
3.7,1200,CCCCOC(=O)N1CCN(C(=O)[C@H](CCC(=O)O)NC(=O)c2cc(OCC3CCCNC3)cc(-c3ccccc3)n2)CC1 (some centres undefined),0.57
3.9,2100,CCCCOC(=O)N1CCN(C(=O)[C@H](CCC(=O)O)NC(=O)c2cc(OCC3CCN(C(C)=O)CC3)cc(-c3ccccc3)n2)CC1,1.4
2.5,2000,CCCCOC(=O)N1CCN(C(=O)[C@H](CCC(=O)O)NC(=O)c2cc(OC3CCN(C)CC3)cc(-c3ccccc3)n2)CC1,1.9
6.9,2900,CCCCOC(=O)N1CCN(C(=O)[C@H](CCC(=O)O)NC(=O)c2cc(OCCCO)cc(-c3ccccc3)n2)CC1,5.1
12,2100,CCCCOC(=O)N1CCN(C(=O)[C@H](CCC(=O)O)NC(=O)c2cc(OC3CCN(C(=O)C(F)(F)F)CC3)cc(-c3ccccc3)n2)CC1,3.4
6,590,CCCCCOC(=O)N1CCN(C(=O)[C@H](CCC(=O)O)NC(=O)c2cc(OC(=O)N3CCC(OCC)CC3)cc(-c3ccccc3)n2)CC1,1.2
7.6,3300,CCCCOC(=O)N1CCN(C(=O)[C@H](CCC(=O)O)NC(=O)c2cc(OC3CCN(S(=O)(=O)CC)CC3)cc(-c3ccccc3)n2)CC1,3.1
3,460,CCCCOC(=O)N1CCN(C(=O)[C@H](CCC(=O)O)NC(=O)c2cc(OCCC3CCNCC3)cc(-c3ccccc3)n2)CC1,0.45
43,4500,CCCCCOC(=O)N1CCN(C(=O)[C@H](CCC(=O)O)NC(=O)c2cc(NC(=O)N3CCC(COC)CC3)cc(-c3ccccc3)n2)CC1,5.2
5.3,3000,CCCCOC(=O)N1CCN(C(=O)[C@H](CCC(=O)O)NC(=O)c2cc(OCC3CCN(S(=O)(=O)CC)CC3)cc(-c3ccccc3)n2)CC1,2.8
2.5,240,CCCCOC(=O)N1CCN(C(=O)[C@H](CCC(=O)O)NC(=O)c2cc(OCC3CCN(C)CC3)cc(-c3ccccc3)n2)CC1,0.38
7.6,4000,CCCCOC(=O)N1CCN(C(=O)[C@H](CCC(=O)O)NC(=O)c2cc(OCC3CCN(C(=O)OCC)CC3)cc(-c3ccccc3)n2)CC1,2.2

# Continued, molecule first:
SMILES,Ki (P2Y purinoceptor 12) [nM],IC50 [1] [nM],Ratio IC50 (Platelet)
CCCCCOC(=O)N1CCN(C(=O)[C@H](CCC(=O)O)NC(=O)c2cc(C(=O)NCC)cc(-c3ccccc3)n2)CC1,13,9700,13
CCCCCCOC(=O)N1CCN(C(=O)[C@H](CCC(=O)O)NC(=O)c2cc(N3CCC(N)CC3)cc(-c3ccccc3)n2)CC1,3.3,2400,3.4
CCCCCOC(=O)N1CCN(C(=O)[C@H](CCC(=O)O)NC(=O)c2cc(NCCOC)cc(-c3ccccc3)n2)CC1,9.8,3200,4.9
CCOC(=O)N1CCN(C(=O)[C@H](CCC(=O)O)NC(=O)c2cc(OCCCCO)cc(-c3ccccc3)n2)CC1,132,13000,13
CCCCOC(=O)N1CCN(C(=O)[C@H](CCC(=O)O)NC(=O)c2cc(N3CCC(NC)CC3)cc(-c3ccccc3)n2)CC1,2.7,1200,0.86
CCOC(=O)N1CCN(C(=O)[C@H](CCC(=O)O)NC(=O)c2cc(OCCCOC)cc(-c3ccccc3)n2)CC1,69,8200,11
CCCCCOC(=O)N1CCN(C(=O)[C@H](CCC(=O)O)NC(=O)c2cc(OCCO)cc(-c3ccccc3)n2)CC1,31,12000,10
CCOC(=O)N1CCN(C(=O)[C@H](CCC(=O)O)NC(=O)c2cc(NCCO)cc(-c3ccccc3)n2)CC1,117,12000,14
CCCCCCOC(=O)N1CCN(C(=O)[C@H](CCC(=O)O)NC(=O)c2cc(O)cc(-c3ccccc3)n2)CC1,20,21000,21
CCCCOC(=O)N1CCN(C(=O)[C@H](CCC(=O)O)NC(=O)c2cc(OC3CCNC3)cc(-c3ccccc3)n2)CC1 (some centres undefined),3.7,2600,1.3
CCCCCCOC(=O)N1CCN(C(=O)[C@H](CCC(=O)O)NC(=O)c2cc(N3CCC(N4CCCC4)CC3)cc(-c3ccccc3)n2)CC1,2.6,1200,2.3
CCCCCOC(=O)N1CCN(C(=O)[C@H](CCC(=O)O)NC(=O)c2cc(OCCN)cc(-c3ccccc3)n2)CC1,8.8,2400,3
CCOC(=O)N1CCN(C(=O)[C@H](CCC(=O)O)NC(=O)c2cc(N(C)CCO)cc(-c3ccccc3)n2)CC1,87,57000,26
CCCCCCOC(=O)N1CCN(C(=O)[C@H](CCC(=O)O)NC(=O)c2cc(OCCO)cc(-c3ccccc3)n2)CC1,18,21000,13
CCCCCOC(=O)N1CCN(C(=O)[C@H](CCC(=O)O)NC(=O)c2cc(C(=O)N(C)C)cc(-c3ccccc3)n2)CC1,2.4,1100,1
CCCCCOC(=O)N1CCN(C(=O)[C@H](CCC(=O)O)NC(=O)c2cc(N3CCC(NC)CC3)cc(-c3ccccc3)n2)CC1,6.5,1000,1.1
CCCCCOC(=O)N1CCN(C(=O)[C@H](CCC(=O)O)NC(=O)c2cc(CCCCO)cc(-c3ccccc3)n2)CC1,3.6,3200,4.2
CCOC(=O)N1CCN(C(=O)[C@H](CCC(=O)O)NC(=O)c2cc(OCc3ccccc3)cc(-c3ccccc3)n2)CC1,28,31000,42
CCCCOC(=O)N1CCN(C(=O)[C@H](CCC(=O)O)NC(=O)c2cc(N3CCC(N)CC3)cc(-c3ccccc3)n2)CC1,3.5,910,1.2
CCCCCOC(=O)N1CCN(C(=O)[C@H](CCC(=O)O)NC(=O)c2cc(NC(=O)CN3CCN(C)CC3)cc(-c3ccccc3)n2)CC1,2.3,4300,4.1
CCCCCOC(=O)N1CCN(C(=O)[C@H](CCC(=O)O)NC(=O)c2cc(CCCO)cc(-c3ccccc3)n2)CC1,3.8,1900,2.6
CCCCCOC(=O)N1CCN(C(=O)[C@H](CCC(=O)O)NC(=O)c2cc(CCCCOC)cc(-c3ccccc3)n2)CC1,8.3,4200,4.5
